Paper PMC4102602 (European journal of oral sciences, 2013)
Where two headings read alike, the source gives them in different places.

Experiments:
[1] = tested on: MC3T3-E1 osteoblast-like cells; conditions: osteogenic cell attachment; cited from earlier work
[2] = tested on: MC3T3 cells (RGD-binding integrin receptors); format: cell-based, mouse; conditions: for residual MC3T3 cell attachment activity after preincubating cells with RGD: 30 min preincubation, 25 μM peptide coating concentration, Fig. 4A; for cell attachment activity remaining after preincubating cells with RGD: mean ± S.E, N = 5-6
Method in brief: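 MC3T3 cells were preincubated in tubes for 30 min with RGD tripeptide (up to 500 μM) in serum-free medium with 0.1% BSA. FBS was then added to 10% v/v, and cells were pelleted (600 × g, 5 min) and washed twice. Cells were plated at 30,000/well on BSA-aftercoated polystyrene wells coated with 25 μM peptide for 2 h at 37°C. Attachment was read by hexosaminidase activity, as % of no-RGD control.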

[3] = tested on: MG63 human osteoblast-like cells; format: cell-based; conditions: over the range of surface concentrations shown for P3 in Fig. 3; mean ± S.E; N = at least 6
Method in brief: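 MG63 cells grown in MEM plus NEAA with heat-inactivated 10% FBS. 96-well non-tissue-culture polystyrene plates were coated with peptide, washed, aftercoated with BSA and washed; uncoated plates served as control. Cells were seeded at 30,000/well in serum-free medium for 2 h at 37°C, washed three times with PBS, and counted by hexosaminidase activity as percent of control. Adsorbed peptide was quantified by micro BCA at 562 nm.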

[4] = tested on: MC3T3-E1 osteoblast-like cells; format: cell-based, mouse; conditions: for level of MC3T3 cell attachment / enhancement in the level of MC3T3 osteoprogenitor cell attachment / EC50: Fig. 2; for enhancement in the level of MC3T3 osteoprogenitor cell attachment: coating concentration as low as 1 μM; for EC50: read-out: half-maximal effect on MC3T3 cell attachment, peptide solution phase (coating) concentration, 30,000 cells/well, serum-free, 2 h, 37°C; for maximal increase of MC3T3 cell attachment: solution phase concentrations as high as 50 – 200 μM, control = uncoated wells
Method in brief: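 Non-tissue-culture 96-well polystyrene was coated overnight with peptide solutions, washed, aftercoated with BSA and washed again; uncoated wells served as control. MC3T3-E1 cells were grown in MEM-α with 5% FBS and 5% NCS, then plated at 30,000 cells/well in serum-free medium for 2 h at 37°C. After three PBS washes, attachment was quantified by hexosaminidase activity as % of control. Mean ± SEM, ≥3 independent cultures.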

BSP peptide 278-302 [P4]
attachment potency greater than that of peptide P2 (281-290) [1]: 1-2 orders of magnitude

arg-gly-asp [RGD, reference compound]
block of the attachment of cells to the hBSP peptides ([2]; soluble RGD, MC3T3 cells): 80-90%

hBSP peptide 278-290 [DB2]
residual MC3T3 cell attachment activity after preincubating cells with RGD ([2]; 500 μM RGD): 10-20 % of control | maximal percentage increase in the attachment of MG63 cells [3]: 422 ± 41%

hBSP peptide 278-292 [DB4]
level of MC3T3 cell attachment ([4]; 1 μM coating solution): 380 % of control | level of MC3T3 cell attachment ([4]; 10 μM coating solution, % of control): 540% | level of MC3T3 cell attachment ([4]; 50 μM coating solution, % of control): 590% | level of MC3T3 cell attachment ([4]; 100 μM coating solution, % of control): 670% | level of MC3T3 cell attachment ([4]; 200 μM coating solution, % of control): 710% | enhancement in the level of MC3T3 osteoprogenitor cell attachment [4]: several-fold | EC50 [4]: ~1000 nM | cell attachment activity remaining after preincubating cells with RGD ([2]; 1 μM RGD, MC3T3 cells): 28 ± 10% | cell attachment activity remaining after preincubating cells with RGD ([2]; 500 μM RGD, MC3T3 cells): 14 ± 9% | maximal percentage increase in the attachment of MG63 cells [3]: 731 ± 100%

hBSP peptide 278-293 [P3]
enhancement in the level of MC3T3 osteoprogenitor cell attachment [4]: several-fold | EC50 [4]: ~1000 nM | residual MC3T3 cell attachment activity after preincubating cells with RGD ([2]; 500 μM RGD): 10-20 % of control | attachment potency greater than that of peptide P2 (281-290) [1]: 1-2 orders of magnitude

hBSP peptide 279-292 [DB5]
maximal increase of MC3T3 cell attachment [4]: 150-300 % of control

hBSP peptide 279-293 [DB3]
maximal percentage increase in the attachment of MG63 cells [3]: 228 ± 14%

hBSP peptide 281-293 [DB1]
maximal increase of MC3T3 cell attachment [4]: 150-300 % of control | residual MC3T3 cell attachment activity after preincubating cells with RGD ([2]; 500 μM RGD): 10-20 % of control | maximal percentage increase in the attachment of MG63 cells [3]: 371 ± 21%
